PMC7147967 (Nature nanotechnology, 2020)

Columns and labels:
[1] = target: Soluble extracellular domain of HER2 protein (Homo sapiens, UniProt P04626); test: Fibrillar transformation of NPs on interaction with HER2 protein; conditions: TEM/DLS, over 24 h, HER2 protein/peptide ligand 1:1000
Method in brief: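 Soluble HER2 extracellular domain (HEK 293-expressed) was added to fresh nanoparticles (99% water, 20 μM) at a HER2/peptide ligand ratio of 1:1000. At 0.5, 6 and 24 h, samples were taken for DLS size and zeta potential, CD, and TEM with uranyl acetate staining. Bis-pyrene AIE fluorescence was followed over time to track transformation.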

[2] = system: MCF-7/C6 HER2+ breast cancer; test: In vivo therapeutic effect, MCF-7/C6 xenograft; parameters: species or system Balb/c nude mice; conditions: 8 mg/kg i.v., 8 times q.o.d., n = 8 per group
Method in brief: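 Balb/c nude mice bearing s.c. flank MCF-7/C6 tumours (5×10^6 cells) were randomised into five groups 10 days after inoculation. Groups received PBS or test nanoparticles i.v. every 48 h. Tumour volume and body weight were measured twice weekly over the 40-day treatment, and survival was followed. Data are mean ± s.d.; t-test or ANOVA.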

[3] = system: MCF-7/C6 tumour tissue; test: Tumour tissue analysis after three injections; format: in vivo, Balb/c nude mice; conditions: 3 consecutive q.o.d. injections, 8 mg/kg, n = 6
Method in brief: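 MCF-7/C6 tumour-bearing Balb/c nude mice were sacrificed after three i.v. injections given every other day. Excised tumours were processed for H&E staining, Ki-67 staining, fluorescence imaging of sections and high-magnification TEM.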

[4] = Size of nanoparticles by DLS and TEM; format: physicochemical; conditions: fresh NPs, 99% water content (H2O:DMSO 99:1), 20 μM
Method in brief: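 Peptide in DMSO was diluted with DMSO/deionized water mixtures to give a range of water contents. Nanoparticle formation was checked by UV–vis absorption and fluorescence spectra. Freshly made nanoparticles (99% water, 20 μM) were sized by DLS and by TEM with uranyl acetate staining.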

| Substance | structural transformation after treatment with HER2 protein [1] | time within which all mice died [2] [days] | cell kill in tumour sections (H&E) [3] | diameter of nanoparticles [4] |
| --- | --- | --- | --- | --- |
| BP-FFVLK-PEG1000 [NPs3] | did not reveal any significant changes | ≤ 57 | No significant cell kill was detected | 25–60 nm |
| BP-GGAAK-PEG1000 [NPs4] | did not reveal any significant changes | ≤ 60 | No significant cell kill was detected | around 20 nm |
